Test results: ChEMBL document CHEMBL4765233, “From Lead to Drug Candidate: Optimization of 3-(Phenylethynyl)-1H-pyrazolo[3,4-d]pyrimidin-4-amine Derivatives as Agents for the Treatment of Triple Negative Breast Cancer” (J Med Chem, 2016)
Activity calls are given as the source filed them. No cut-off for these calls is given here.

Legend:
[1] = Toxicity against SCID mouse xenografted with human MDA-MB-231 cells assessed as change in body weight at 10 mg/kg, iv administered weekly for 21 days and measured every 3 days; type: organism-based; conditions: in vivo, 504 h, time 21 day
How it was run: (§1)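 Exponential-phase cells washed and injected subcutaneously (5 × 10^6 cells in 100 μL) into 5–6-week SCID mice. At 150–200 mm3, mice randomised to groups of 6. Oral dosing daily in water with 25% PEG400 and 5% DMSO; paclitaxel 10 mg/kg weekly by tail vein. Body weight measured every 3 days and side effects checked daily.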

[2] = Toxicity against SCID mouse xenografted with human MDA-MB-435 cells assessed as change in body weight at 10 mg/kg, iv administered weekly for 21 days and measured every 3 days; type: organism-based; conditions: in vivo, 504 h, time 21 day; how it was run: as §1
MDA-MB-231 [3] = assay: Antitumor activity against human MDA-MB-231 cells xenografted in SCID mouse assessed as tumor growth inhibition at 10 mg/kg, iv administered weekly for 21 days and measured every 3 days; type: functional, organism-based; conditions: time 21.0 day
How it was run: (§2)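 SCID mice (5−6 weeks) injected subcutaneously with 100 μL of cells at 5 × 10^7/mL. At 150−200 mm3 mice randomized, 6 per group. Oral compounds given in water with 25% PEG400 plus 5% DMSO; paclitaxel given 10 mg/kg/week iv. Tumor volume a×b²/2 and body weight measured every 3 days. Inhibition rate (c−d)/c×100% against vehicle control.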

[4] = test system: MDA-MB-435 (Homo sapiens); assay: Antitumor activity against human MDA-MB-435 cells xenografted in SCID mouse assessed as tumor growth inhibition at 10 mg/kg, iv administered weekly for 21 days and measured every 3 days; conditions: time 21.0 day
MDA-MB-231 [5] = assay: Antiproliferative activity against human MDA-MB-231 cells assessed as reduction in cell viability incubated for 72 hrs by MTT assay; type: functional, cell-based; conditions: MDA-MB-231, 72 h
How it was run: (§3)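 MTT viability assay. ATCC cell lines were grown in designated medium with 10% FBS at 37 °C, 5% CO2. Cells seeded at 1500−30000 per well and incubated 24 h, then exposed to compound (0−10 μg/mL) for 72 h. MTT added for 2−4 h. Formazan dissolved in DMSO (adherent) or acidified SDS overnight (suspension), absorbance read at 570 nm. Triplicates; IC50 calculated.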

[6] = Toxicity in SCID mouse xenografted with MDA-MB-231 cells assessed as change in body weight at 40 mg/kg, po qd for 15 days and measured every 3 days; type: organism-based; conditions: in vivo, 360 h, dose 40 mg/kg/day, time 15 day
MDA-MB-435 = assay: Antiproliferative activity against human MDA-MB-435 cells assessed as reduction in cell viability incubated for 72 hrs by MTT assay; type: functional, cell-based; conditions: MDA-MB-435, 72 h; how it was run: as §3
[7] = biological target: Voltage-gated inwardly rectifying potassium channel KCNH2 (Homo sapiens, UniProt Q12809); assay: Inhibition of human ERG expressed in CHO cells at -80 mV holding potential by automated Qpatch electrophysiological assay
[8] = Toxicity in SCID mouse xenografted with MDA-MB-231 cells assessed as animal death at 40 mg/kg, po qd for 15 days; type: organism-based; conditions: in vivo, dose 40 mg/kg/day, time 15 day, read-out: Activity
HepG2 = assay: Antiproliferative activity against human HepG2 cells assessed as reduction in cell viability incubated for 72 hrs by MTT assay; type: ADME, cell-based; conditions: HepG2, 72 h
MDA-MB-231 [9] = assay: Antitumor activity against human MDA-MB-231 cells xenografted in SCID mouse assessed as tumor growth inhibition at 40 mg/kg, po qd for 15 days and measured every 3 days; type: functional; conditions: MDA-MB-231, po, 360 h, time 15 day; how it was run: as §2
MDA-MB-231 [10] = assay: Antitumor activity against human MDA-MB-231 cells xenografted in SCID mouse assessed as tumor growth inhibition at 20 mg/kg, po qd for 15 days and measured every 3 days; conditions: MDA-MB-231, po, 360 h, read-out: INH
[11] = Toxicity in SCID mouse xenografted with MDA-MB-231 cells assessed as change in body weight at 20 mg/kg, po qd for 15 days and measured every 3 days; type: organism-based; conditions: in vivo, 360 h, dose 20 mg/kg/day, time 15 day
[12] = Toxicity in SCID mouse xenografted with MDA-MB-231 cells assessed as animal death at 20 mg/kg, po qd for 15 days; type: organism-based; conditions: in vivo, dose 20 mg/kg/day, time 15 day, read-out: Activity
[13] = Toxicity in SCID mouse xenografted with MDA-MB-231 cells assessed as animal death at 40 mg/kg, po qd for 21 days; type: organism-based; conditions: in vivo, dose 40 mg/kg/day, time 21 day, read-out: Activity
How it was run: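 SCID mice aged 5–6 weeks were injected subcutaneously with 100 μL of MDA-MB-231 cells resuspended at 5 × 10^7 per mL. When tumours reached 150–200 mm3, mice were randomised into groups of 3 or 6. Dosing was oral and daily, in sterile water with 25% PEG400 plus 5% DMSO. Side effects were checked daily and body weight every 3 days.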

[14] = Toxicity in SCID mouse xenografted with MDA-MB-231 cells assessed as change in body weight at 40 mg/kg, po qd for 21 days and measured every 3 days; type: organism-based; conditions: in vivo, 504 h, dose 40 mg/kg/day, time 21 day; how it was run: as §1
MDA-MB-231 [15] = assay: Antitumor activity against human MDA-MB-231 cells xenografted in SCID mouse assessed as tumor growth inhibition at 40 mg/kg, po qd for 21 days and measured every 3 days; type: functional; conditions: MDA-MB-231, po, 504 h, time 21 day; how it was run: as §2
[16] = Cmax in Sprague-Dawley rat at 10 mg/kg, po administered via gavage by LC-MS analysis; type: ADME, organism-based; set-up: route oral, dose 10 mg/kg; conditions: in vivo
[17] = Tmax in Sprague-Dawley rat at 10 mg/kg, po administered via gavage by LC-MS analysis; type: ADME, organism-based; conditions: in vivo
[18] = AUC (0 to infinity) in Sprague-Dawley rat at 10 mg/kg, po administered via gavage by LC-MS analysis; type: ADME, organism-based; set-up: time infinity, route oral, dose 10 mg/kg; conditions: in vivo
[19] = Half-life in Sprague-Dawley rat at 10 mg/kg, po administered via gavage by LC-MS analysis; type: ADME, organism-based; conditions: in vivo
[20] = AUC (0 to t) in Sprague-Dawley rat at 10 mg/kg, po administered via gavage by LC-MS analysis; type: ADME, organism-based; set-up: dose 10 mg/kg; conditions: in vivo

Chain of Voltage-gated inwardly rectifying potassium channel KCNH2 (Q12809 whole entry): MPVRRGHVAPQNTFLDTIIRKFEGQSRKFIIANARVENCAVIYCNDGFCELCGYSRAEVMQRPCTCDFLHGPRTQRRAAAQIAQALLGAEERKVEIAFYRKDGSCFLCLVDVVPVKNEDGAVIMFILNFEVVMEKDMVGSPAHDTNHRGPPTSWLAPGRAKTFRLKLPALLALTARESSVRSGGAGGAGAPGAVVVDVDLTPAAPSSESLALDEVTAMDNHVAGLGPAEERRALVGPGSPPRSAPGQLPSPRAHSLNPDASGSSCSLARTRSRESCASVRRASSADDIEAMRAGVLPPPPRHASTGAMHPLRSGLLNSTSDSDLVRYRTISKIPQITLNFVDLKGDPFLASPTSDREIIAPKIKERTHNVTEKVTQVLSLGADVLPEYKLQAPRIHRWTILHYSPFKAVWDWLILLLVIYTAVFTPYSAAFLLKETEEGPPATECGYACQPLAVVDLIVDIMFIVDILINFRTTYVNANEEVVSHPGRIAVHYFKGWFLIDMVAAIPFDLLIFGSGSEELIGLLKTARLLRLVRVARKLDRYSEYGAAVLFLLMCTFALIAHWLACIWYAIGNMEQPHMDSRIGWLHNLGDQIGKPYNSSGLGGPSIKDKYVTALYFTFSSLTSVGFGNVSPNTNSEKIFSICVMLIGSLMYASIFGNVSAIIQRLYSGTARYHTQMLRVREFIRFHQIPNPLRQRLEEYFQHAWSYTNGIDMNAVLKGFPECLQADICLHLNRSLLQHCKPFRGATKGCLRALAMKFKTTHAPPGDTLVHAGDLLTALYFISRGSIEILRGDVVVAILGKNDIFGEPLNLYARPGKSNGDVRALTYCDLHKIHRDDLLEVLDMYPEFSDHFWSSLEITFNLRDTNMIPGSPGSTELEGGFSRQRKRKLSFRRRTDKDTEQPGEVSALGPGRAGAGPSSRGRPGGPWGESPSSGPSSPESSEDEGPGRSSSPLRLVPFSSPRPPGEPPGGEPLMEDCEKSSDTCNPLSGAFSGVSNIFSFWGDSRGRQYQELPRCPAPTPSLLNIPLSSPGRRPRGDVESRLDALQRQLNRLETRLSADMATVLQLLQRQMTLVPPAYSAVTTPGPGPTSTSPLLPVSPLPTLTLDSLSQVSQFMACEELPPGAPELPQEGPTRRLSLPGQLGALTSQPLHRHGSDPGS

CC(=O)O[C@H]1C(=O)[C@@]2(C)[C@H]([C@H](OC(=O)c3ccccc3)[C@]3(O)C[C@H](OC(=O)[C@H](O)[C@@H](NC(=O)c4ccccc4)c4ccccc4)C(C)=C1C3(C)C)[C@]1(OC(C)=O)CO[C@@H]1C[C@@H]2O [PACLITAXEL]
Activity [1]: Non-Toxic | Activity [2]: Non-Toxic | Activity (MDA-MB-231 [3]): Active | Activity [4]: Active

Cc1ccc(NC(=O)c2ccc(Cl)c(C(F)(F)F)c2)cc1C#Cc1nn([C@H]2CC[C@H](O)CC2)c2ncnc(N)c12
IC50 (MDA-MB-231 [5]): 16 nM | Activity [6]: -13.4% | IC50 (MDA-MB-435): 37 nM | IC50 [7]: > 30000 nM | mortality at 360 h [8]: 0% | IC50 (HepG2): > 10000 nM | inhibition in vivo at 40 mg/kg/day (MDA-MB-231 [9]): 96.1%

Cc1ccc(NC(=O)c2cccc(C(F)(F)F)c2)cc1C#Cc1nn([C@H]2CC[C@@H](O)CC2)c2ncnc(N)c12
inhibition in vivo at 20 mg/kg/day (MDA-MB-231 [10]): 70.2% | Activity [11]: -2% | mortality at 360 h [12]: 0% | IC50 (HepG2): 7900 nM

Cc1ccc(NC(=O)c2cccc(C(F)(F)F)c2)cc1C#Cc1nn(C2CCN(C)CC2)c2ncnc(N)c12
IC50 (MDA-MB-231 [5]): 13 nM | mortality at 504 h [13]: 0% | Activity [14]: -3.1% | inhibition in vivo at 40 mg/kg/day (MDA-MB-231 [15]): 90.7% | IC50 (MDA-MB-435): 80 nM | IC50 [7]: 600 nM | IC50 (HepG2): > 10000 nM

Cc1ccc(NC(=O)c2ccc(Cl)c(C(F)(F)F)c2)cc1C#Cc1nn(C[C@H](C)CO)c2ncnc(N)c12
IC50 (MDA-MB-231 [5]): 17 nM | IC50 (MDA-MB-435): 323 nM | IC50 [7]: > 30000 nM | IC50 (HepG2): > 10000 nM

Cc1ccc(NC(=O)c2cccc(C(F)(F)F)c2)cc1C#Cc1nn([C@H]2CC[C@H](O)CC2)c2ncnc(N)c12
Cmax [16]: 128 ng/mL | inhibition in vivo at 20 mg/kg/day (MDA-MB-231 [10]): 79.6% | Activity [6]: 3.1% | Activity [11]: 3.5% | Tmax [17]: 6 h | AUC(0-inf) [18]: 976 ng·h/mL | mortality at 360 h [12]: 0% | half-life [19]: 4.7 h | mortality at 360 h [8]: 0% | inhibition in vivo at 40 mg/kg/day (MDA-MB-231 [9]): 89.1% | AUC(0-t) [20]: 960 ng·h/mL
